Test results from ChEMBL document CHEMBL4002591 (J Med Chem, 2017).
The source made the active and inactive calls. No cut-off for these calls is given here.

Assays:
[1] = biological target: T1, Protein mono-ADP-ribosyltransferase PARP16 (Homo sapiens, UniProt Q8N5Y8); assay: Inhibition of PARP16 (unknown origin)
T1 sequence (Q8N5Y8 whole entry): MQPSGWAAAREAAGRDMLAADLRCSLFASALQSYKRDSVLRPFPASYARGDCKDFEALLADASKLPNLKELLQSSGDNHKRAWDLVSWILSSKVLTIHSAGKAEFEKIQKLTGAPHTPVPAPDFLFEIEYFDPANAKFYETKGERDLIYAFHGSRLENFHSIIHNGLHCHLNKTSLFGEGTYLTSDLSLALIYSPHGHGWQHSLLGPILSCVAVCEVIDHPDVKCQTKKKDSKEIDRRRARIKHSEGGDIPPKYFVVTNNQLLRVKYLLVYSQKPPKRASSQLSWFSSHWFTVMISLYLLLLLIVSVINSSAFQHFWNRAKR

DLD-1 = assay: Anti-proliferative activity against human DLD1 cells assessed as inhibition of colony formation at 100 nM measured after 18 days under normal serum condition by trypan blue staining based light microscopic analysis; type: functional, cell-based
Method in brief: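 DLD-1 colony-forming assay under normal serum: 1000 cells/well, with 1.0 µM or 100 nM compound, or a 1% DMSO (v/v) vehicle control. Colonies were counted, n = 3.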

[2] = biological target: Poly [ADP-ribose] polymerase 1 (Homo sapiens, UniProt P09874); assay: Inhibition of PARP1 (unknown origin)
Chain of Poly [ADP-ribose] polymerase 1 (P09874 whole entry): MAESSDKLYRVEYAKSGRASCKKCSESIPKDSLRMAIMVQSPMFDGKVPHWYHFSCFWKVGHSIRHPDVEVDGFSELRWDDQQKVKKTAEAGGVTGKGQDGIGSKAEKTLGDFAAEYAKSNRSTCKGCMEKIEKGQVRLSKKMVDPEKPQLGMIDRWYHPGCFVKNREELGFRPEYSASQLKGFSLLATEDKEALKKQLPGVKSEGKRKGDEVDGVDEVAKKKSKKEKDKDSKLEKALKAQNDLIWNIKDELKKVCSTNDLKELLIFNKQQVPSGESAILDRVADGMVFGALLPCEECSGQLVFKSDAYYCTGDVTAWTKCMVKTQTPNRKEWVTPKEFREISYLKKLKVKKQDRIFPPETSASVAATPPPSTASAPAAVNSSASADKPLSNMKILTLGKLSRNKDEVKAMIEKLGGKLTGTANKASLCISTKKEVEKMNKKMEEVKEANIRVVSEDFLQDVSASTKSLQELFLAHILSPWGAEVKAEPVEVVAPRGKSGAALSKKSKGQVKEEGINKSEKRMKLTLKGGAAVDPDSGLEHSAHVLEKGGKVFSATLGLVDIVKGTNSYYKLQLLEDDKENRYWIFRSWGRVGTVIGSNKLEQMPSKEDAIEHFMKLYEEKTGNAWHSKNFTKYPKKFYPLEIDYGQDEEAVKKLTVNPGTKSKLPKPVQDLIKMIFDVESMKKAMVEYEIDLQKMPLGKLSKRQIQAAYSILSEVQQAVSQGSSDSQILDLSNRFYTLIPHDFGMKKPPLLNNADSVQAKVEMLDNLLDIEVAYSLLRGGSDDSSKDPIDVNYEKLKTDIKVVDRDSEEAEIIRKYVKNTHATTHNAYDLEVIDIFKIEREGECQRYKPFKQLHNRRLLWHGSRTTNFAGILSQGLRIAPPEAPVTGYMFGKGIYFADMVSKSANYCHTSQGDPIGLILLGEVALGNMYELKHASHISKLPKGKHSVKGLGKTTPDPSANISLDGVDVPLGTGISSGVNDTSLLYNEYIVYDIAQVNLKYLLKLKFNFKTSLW

Row | IC50 [2] | Compound | IC50 [1] | inhibition (DLD-1)
1 | 6.5 µM | Cc1cccc2c(=O)[nH]c(CCC(=O)Nc3ccc(C(=O)Nc4cccc5cccnc45)cc3)nc12 | > 100 µM | Active
2 |  | O=C(CCc1nc2ccccc2c(=O)[nH]1)Nc1ccc(C(=O)Nc2cccc3cccnc23)cc1 | > 100 µM | Active
